Experimental data published in ChEMBL document CHEMBL1133976, “Orally bioavailable, indole-based nonpeptide GnRH receptor antagonists with high potency and functional activity” (Bioorg Med Chem Lett, 2001).

System: not listed separately
Test: Oral bioavailability in Rhesus monkey
Assay type: ADME, organism-based, Macaca mulatta
Conditions: in vivo

Structure (SMILES) | bioavailability [%]
Cc1cc(C)cc(-c2[nH]c3ccc(C(C)(C)C(=O)N4C5CCC4CC5)cc3c2[C@H](C)CNCCc2ccncc2)c1 | 6.4
Cc1cc(C)cc(-c2[nH]c3ccc(C(C)(C)C(=O)N4CC5CCC4CC5)cc3c2[C@H](C)CNCCc2ccncc2)c1 | 21
Cc1cc(C)cc(-c2[nH]c3ccc(C(C)(C)C(=O)N4CC5CCC4CC5)cc3c2[C@H](C)CNCCc2cc(C)c(=O)n(C)c2)c1 | 4

System: not listed separately
Test: Oral bioavailability in rat
Assay type: ADME, organism-based
Conditions: in vivo

Structure (SMILES) | bioavailability [%]
Cc1cc(C)cc(-c2[nH]c3ccc(C(C)(C)C(=O)N4C5CCC4CC5)cc3c2[C@H](C)CNCCc2ccncc2)c1 | 23
Cc1cc(C)cc(-c2[nH]c3ccc(C(C)(C)C(=O)N4CC5CCC4CC5)cc3c2[C@H](C)CNCCc2ccncc2)c1 | 8
Cc1cc(C)cc(-c2[nH]c3ccc(C(C)(C)C(=O)N4CC5CCC4CC5)cc3c2[C@H](C)CNCCCCc2ccncc2)c1 | 14

System: not listed separately
Test: Oral bioavailability in dog
Assay type: ADME, organism-based, Canis lupus familiaris
Conditions: in vivo

Structure (SMILES) | bioavailability [%]
Cc1cc(C)cc(-c2[nH]c3ccc(C(C)(C)C(=O)N4C5CCC4CC5)cc3c2[C@H](C)CNCCc2ccncc2)c1 | 14
Cc1cc(C)cc(-c2[nH]c3ccc(C(C)(C)C(=O)N4C[C@H]5CC[C@@H]4C5)cc3c2[C@H](C)CNCCc2ccncc2)c1 | 8.5
Cc1cc(C)cc(-c2[nH]c3ccc(C(C)(C)C(=O)N4CC5CCC4CC5)cc3c2[C@H](C)CNCCc2ccncc2)c1 | 25
Cc1cc(C)cc(-c2[nH]c3ccc(C(C)(C)C(=O)N4CC5CCC4CC5)cc3c2[C@H](C)CNCCc2cccnc2)c1 | 12
Cc1cc(C)cc(-c2[nH]c3ccc(C(C)(C)C(=O)N4CC5CCC4CC5)cc3c2[C@H](C)CNCCCCc2ccncc2)c1 | 7
Cc1cc(C)cc(-c2[nH]c3ccc(C(C)(C)C(=O)N4CC5CCC4CC5)cc3c2[C@H](C)CNCCc2cc(C)c(=O)n(C)c2)c1 | 35

Target: T1, Gonadotropin-releasing hormone receptor (Homo sapiens, UniProt P30968)
T1 sequence (P30968 whole entry): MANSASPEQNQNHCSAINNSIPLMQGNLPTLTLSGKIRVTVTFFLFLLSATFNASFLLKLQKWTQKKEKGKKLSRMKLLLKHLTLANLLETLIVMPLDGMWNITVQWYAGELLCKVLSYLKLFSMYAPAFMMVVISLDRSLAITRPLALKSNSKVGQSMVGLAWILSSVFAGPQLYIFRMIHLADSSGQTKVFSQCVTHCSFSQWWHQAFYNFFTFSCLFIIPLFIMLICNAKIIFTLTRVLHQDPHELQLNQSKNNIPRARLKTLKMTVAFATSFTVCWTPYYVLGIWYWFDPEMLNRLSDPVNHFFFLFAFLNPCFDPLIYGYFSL
Test: In vitro functional antagonism via inhibition of GnRH-stimulated phosphatidylinositol (PI) hydrolysis in cloned Chinese hamster ovary (CHO) cells stably expressing the human GnRH receptor.
Assay type: cell-based
Conditions: not given
Summary of the method: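 Functional antagonism read as inhibition of GnRH-stimulated phosphatidylinositol hydrolysis in cloned CHO cells stably expressing human GnRH receptor; IC50 reported in nM.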

Structure (SMILES) | IC50 [nM]
Cc1cc(C)cc(-c2[nH]c3ccc(C(C)(C)C(=O)N4CC5CCC(CC5)C4)cc3c2[C@H](C)CNCCCCc2ccncc2)c1 | 13
Cc1cc(C)cc(-c2[nH]c3ccc(C(C)(C)C(=O)N4CC5CCC4CC5)cc3c2[C@H](C)CNCCc2cccn(C)c2=O)c1 | 82
Cc1cc(C)cc(-c2[nH]c3ccc(C(C)(C)C(=O)N4C5CCC4CC5)cc3c2[C@H](C)CNCCCCc2ccncc2)c1 | 5.7
COCn1cc(CCNC[C@@H](C)c2c(-c3cc(C)cc(C)c3)[nH]c3ccc(C(C)(C)C(=O)N4CC5CCC4CC5)cc23)ccc1=O | 3.9
Cc1cc(C)cc(-c2[nH]c3ccc(C(C)(C)C(=O)N4CC(C)(C)C4)cc3c2[C@H](C)CNCCCCc2ccncc2)c1 | 21
Cc1cc(C)cc(-c2[nH]c3ccc(C(C)(C)C(=O)N4CCC(C)(C)CC4)cc3c2[C@H](C)CNCCCCc2ccncc2)c1 | 39
Cc1cc(C)cc(-c2[nH]c3ccc(C(C)(C)C(=O)N4CC5(C)CC4CC(C)(C)C5)cc3c2[C@H](C)CNCCCCc2ccncc2)c1 (some centres undefined) | 6.4
Cc1cc(C)cc(-c2[nH]c3ccc(C(C)(C)C(=O)N4CCN(C(=O)OC(C)(C)C)CC4)cc3c2[C@H](C)CNCCCCc2ccncc2)c1 | 220
Cc1cc(C)cc(-c2[nH]c3ccc(C(C)(C)C(=O)N4C[C@H]5CC[C@@H]4C5)cc3c2[C@H](C)CNCCCCc2ccncc2)c1 | 4
Cc1cc(C)cc(-c2[nH]c3ccc(C(C)(C)C(=O)N4CC5CCCC4C5)cc3c2[C@H](C)CNCCCCc2ccncc2)c1 (some centres undefined) | 6.8
Cc1cc(C)cc(-c2[nH]c3ccc(C(C)(C)C(=O)N4C5CCC4CC5)cc3c2[C@H](C)CNCCc2ccncc2)c1 | 7
Cc1cc(C)cc(-c2[nH]c3ccc(C(C)(C)C(=O)N4C[C@H]5CC[C@@H]4C5)cc3c2[C@H](C)CNCCc2ccncc2)c1 | 1.9
Cc1cc(C)cc(-c2[nH]c3ccc(C(C)(C)C(=O)N4CC5CCC4CC5)cc3c2[C@H](C)CNCCC2CCC(=O)N(C)C2)c1 (some centres undefined) | 8.2
Cc1cc(C)cc(-c2[nH]c3ccc(C(C)(C)C(=O)N4C5CCCCC5C5CCCCC54)cc3c2[C@H](C)CNCCCCc2ccncc2)c1 (some centres undefined) | 31
Cc1cc(C)cc(-c2[nH]c3ccc(C(C)(C)C(=O)N4CCC5(CCCC5)CC4)cc3c2[C@H](C)CNCCCCc2ccncc2)c1 | 93
Cc1cc(C)cc(-c2[nH]c3ccc(C(C)(C)C(=O)N4C5CCCC4CC5)cc3c2[C@H](C)CNCCCCc2ccncc2)c1 | 8.8
Cc1cc(C)cc(-c2[nH]c3ccc(C(C)(C)C(=O)N4CC5CCC4CC5)cc3c2[C@H](C)CNCCc2ccncc2)c1 | 7.2
Cc1cc(C)cc(-c2[nH]c3ccc(C(C)(C)C(=O)N4CC5CCC4CC5)cc3c2[C@H](C)CNCCc2ccc(=O)n(C)c2)c1 | 1.4
Cc1cc(C)cc(-c2[nH]c3ccc(C(C)(C)C(=O)N4CC5CCC4CC5)cc3c2[C@H](C)CNCCc2cccnc2)c1 | 2.6
Cc1cc(C)cc(-c2[nH]c3ccc(C(C)(C)C(=O)N4C[C@H]5CCCC[C@H]5C4)cc3c2[C@H](C)CNCCCCc2ccncc2)c1 | 66
Cc1cc(C)cc(-c2[nH]c3ccc(C(C)(C)C(=O)N(CC(C)C)CC(C)C)cc3c2[C@H](C)CNCCCCc2ccncc2)c1 | 14
Cc1cc(C)cc(-c2[nH]c3ccc(C(C)(C)C(=O)N4CC5CCC4CC5)cc3c2[C@H](C)CNCCc2ccc(O)nc2)c1 | 1
CCS(=O)(=O)N1CCN(C(=O)C(C)(C)c2ccc3[nH]c(-c4cc(C)cc(C)c4)c([C@H](C)CNCCCCc4ccncc4)c3c2)CC1 | 124
COc1ccc(CCNC[C@@H](C)c2c(-c3cc(C)cc(C)c3)[nH]c3ccc(C(C)(C)C(=O)N4CC5CCC4CC5)cc23)cn1 | 11
Cc1cc(C)cc(-c2[nH]c3ccc(C(C)(C)C(=O)N4CC5CCC4CC5)cc3c2[C@H](C)CNCCCCc2ccncc2)c1 | 2.8
Cc1cc(C)cc(-c2[nH]c3ccc(C(C)(C)C(=O)N4C[C@@H]5CC[C@H]4C5)cc3c2[C@H](C)CNCCCCc2ccncc2)c1 | 8.7
Cc1cc(C)cc(-c2[nH]c3ccc(C(C)(C)C(=O)N4CC5CCC4CC5)cc3c2[C@H](C)CNCCc2cc(C)c(=O)n(C)c2)c1 | 4
Cc1cc(C)cc(-c2[nH]c3ccc(C(C)(C)C(=O)N4CCC5(CC4)OCCO5)cc3c2[C@H](C)CNCCCCc2ccncc2)c1 | 66

Target: T1, Gonadotropin-releasing hormone receptor
Test: Binding inhibition towards human pituitary gonadotropin-releasing hormone receptor using [125I]buserelin.
Conditions: not given
Summary of the method: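 Competition binding against the agonist radioligand [125I]buserelin at human pituitary GnRH receptor, run in the presence of 0.1% BSA; IC50 reported in nM.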

Structure (SMILES) | IC50 [nM]
Cc1cc(C)cc(-c2[nH]c3ccc(C(C)(C)C(=O)N4CC5CCC(CC5)C4)cc3c2[C@H](C)CNCCCCc2ccncc2)c1 | 2.1
Cc1cc(C)cc(-c2[nH]c3ccc(C(C)(C)C(=O)N4CC5CCC4CC5)cc3c2[C@H](C)CNCCc2cccn(C)c2=O)c1 | 5.3
Cc1cc(C)cc(-c2[nH]c3ccc(C(C)(C)C(=O)N4C5CCC4CC5)cc3c2[C@H](C)CNCCCCc2ccncc2)c1 | 0.7
COCn1cc(CCNC[C@@H](C)c2c(-c3cc(C)cc(C)c3)[nH]c3ccc(C(C)(C)C(=O)N4CC5CCC4CC5)cc23)ccc1=O | 0.4
Cc1cc(C)cc(-c2[nH]c3ccc(C(C)(C)C(=O)N4CC(C)(C)C4)cc3c2[C@H](C)CNCCCCc2ccncc2)c1 | 0.7
Cc1cc(C)cc(-c2[nH]c3ccc(C(C)(C)C(=O)N4CCC(C)(C)CC4)cc3c2[C@H](C)CNCCCCc2ccncc2)c1 | 1.3
Cc1cc(C)cc(-c2[nH]c3ccc(C(C)(C)C(=O)N4CC5(C)CC4CC(C)(C)C5)cc3c2[C@H](C)CNCCCCc2ccncc2)c1 (some centres undefined) | 4.8
Cc1cc(C)cc(-c2[nH]c3ccc(C(C)(C)C(=O)N4C5CCC4CC5)cc3c2CCNCCCCc2ccncc2)c1 | 1.4
Cc1cc(C)cc(-c2[nH]c3ccc(C(C)(C)C(=O)N4CCN(C(=O)OC(C)(C)C)CC4)cc3c2[C@H](C)CNCCCCc2ccncc2)c1 | 6.1
Cc1cc(C)cc(-c2[nH]c3ccc(C(C)(C)C(=O)N4C[C@H]5CC[C@@H]4C5)cc3c2[C@H](C)CNCCCCc2ccncc2)c1 | 1
Cc1cc(C)cc(-c2[nH]c3ccc(C(C)(C)C(=O)N4CC5CCCC4C5)cc3c2[C@H](C)CNCCCCc2ccncc2)c1 (some centres undefined) | 4.8
Cc1cc(C)cc(-c2[nH]c3ccc(C(C)(C)C(=O)N4C5CCC4CC5)cc3c2[C@H](C)CNCCc2ccncc2)c1 | 0.8
Cc1cc(C)cc(-c2[nH]c3ccc(C(C)(C)C(=O)N4C[C@H]5CC[C@@H]4C5)cc3c2[C@H](C)CNCCc2ccncc2)c1 | 1.2
Cc1cc(C)cc(-c2[nH]c3ccc(C(C)(C)C(=O)N4CC5CCC4CC5)cc3c2[C@H](C)CNCCC2CCC(=O)N(C)C2)c1 (some centres undefined) | 0.4
Cc1cc(C)cc(-c2[nH]c3ccc(C(C)(C)C(=O)N4C5CCCCC5C5CCCCC54)cc3c2[C@H](C)CNCCCCc2ccncc2)c1 (some centres undefined) | 21
Cc1cc(C)cc(-c2[nH]c3ccc(C(C)(C)C(=O)N4CCC5(CCCC5)CC4)cc3c2[C@H](C)CNCCCCc2ccncc2)c1 | 2.7
Cc1cc(C)cc(-c2[nH]c3ccc(C(C)(C)C(=O)N4C5CCCC4CC5)cc3c2[C@H](C)CNCCCCc2ccncc2)c1 | 0.8
Cc1cc(C)cc(-c2[nH]c3ccc(C(C)(C)C(=O)N4CC5CCC4CC5)cc3c2[C@H](C)CNCCc2ccncc2)c1 | 0.6
Cc1cc(C)cc(-c2[nH]c3ccc(C(C)(C)C(=O)N4CC5CCC4CC5)cc3c2[C@H](C)CNCCc2ccc(=O)n(C)c2)c1 | 0.2
Cc1cc(C)cc(-c2[nH]c3ccc(C(C)(C)C(=O)N4CC5CCC4CC5)cc3c2[C@H](C)CNCCc2cccnc2)c1 | 0.6
Cc1cc(C)cc(-c2[nH]c3ccc(C(C)(C)C(=O)N4C[C@H]5CCCC[C@H]5C4)cc3c2[C@H](C)CNCCCCc2ccncc2)c1 | 1.4
Cc1cc(C)cc(-c2[nH]c3ccc(C(C)(C)C(=O)N(CC(C)C)CC(C)C)cc3c2[C@H](C)CNCCCCc2ccncc2)c1 | 5.6
Cc1cc(C)cc(-c2[nH]c3ccc(C(C)(C)C(=O)N4CC5CCC4CC5)cc3c2[C@H](C)CNCCc2ccc(O)nc2)c1 | 0.3
CCS(=O)(=O)N1CCN(C(=O)C(C)(C)c2ccc3[nH]c(-c4cc(C)cc(C)c4)c([C@H](C)CNCCCCc4ccncc4)c3c2)CC1 | 4.4
COc1ccc(CCNC[C@@H](C)c2c(-c3cc(C)cc(C)c3)[nH]c3ccc(C(C)(C)C(=O)N4CC5CCC4CC5)cc23)cn1 | 1
Cc1cc(C)cc(-c2[nH]c3ccc(C(C)(C)C(=O)N4CC5CCC4CC5)cc3c2[C@H](C)CNCCCCc2ccncc2)c1 | 1
Cc1cc(C)cc(-c2[nH]c3ccc(C(C)(C)C(=O)N4C[C@@H]5CC[C@H]4C5)cc3c2[C@H](C)CNCCCCc2ccncc2)c1 | 0.4
Cc1cc(C)cc(-c2[nH]c3ccc(C(C)(C)C(=O)N4CC5CCC4CC5)cc3c2[C@H](C)CNCCc2cc(C)c(=O)n(C)c2)c1 | 0.6
Cc1cc(C)cc(-c2[nH]c3ccc(C(C)(C)C(=O)N4CCC5(CC4)OCCO5)cc3c2[C@H](C)CNCCCCc2ccncc2)c1 | 0.6
